{"source": "ChEMBL document CHEMBL3085771", "about": "“Azetidinone-retinoid hybrids: synthesis and differentiative effects” (Eur J Med Chem, 2013)", "key": {"SH-SY5Y [1]": {"tested_on": "SH-SY5Y", "test": "Cytotoxicity against human SH-SY5Y cells at 10 uM after 72 to 96 hrs by MTT assay", "format": "functional, cell-based"}, "SH-SY5Y [2]": {"tested_on": "SH-SY5Y", "test": "Cytotoxicity against human SH-SY5Y cells at 10 uM after 48 hrs by MTT assay", "format": "functional, cell-based"}, "SH-SY5Y [3]": {"tested_on": "SH-SY5Y", "test": "Cytotoxicity against human SH-SY5Y cells assessed as doubling time at 10 uM after 24 to 96 hrs by trypan blue exclusion assay (reference value: 34.9 hrs)", "format": "functional, cell-based"}, "[4]": {"test": "Cytotoxicity against human SH-SY5Y cells after 24 hrs by MTT assay"}, "[5]": {"test": "Cytotoxicity against human SH-SY5Y cells assessed as doubling time at 10 uM after 24 to 72 hrs by trypan blue exclusion assay (reference value: 34.9 hrs)", "format": "functional"}, "SH-SY5Y [6]": {"tested_on": "SH-SY5Y", "test": "Induction of cell differentiation in human SH-SY5Y cells assessed as neural-like differentiation at 10 uM after 6 days using beta3-tubulin and NF200 staining by microscopic analysis", "format": "functional, cell-based", "procedure,_shortened": "(§1)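 SH-SY5Y grown on BME-coated glass coverslips at 1×10⁴ cells/cm², treated from 24 h for 6 days, medium changed every 48 h. Controls were untreated cells and RA 10 microM. Cells fixed in 4% PFA, immunostained overnight at 4 °C for βIII-tubulin and NF200, and counterstained with Hoechst. Imaged at 20×; immunoreactive area normalized to cell number, mean ± SD.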"}, "SH-SY5Y [7]": {"tested_on": "SH-SY5Y", "test": "Induction of cell differentiation in human SH-SY5Y cells assessed as neural-like differentiation at 7.5 uM after 6 days using beta3-tubulin and NF200 staining by microscopic analysis", "format": "functional, cell-based", "procedure,_shortened": "as §1"}, "[8]": {"test": "Cytotoxicity against human SH-SY5Y cells assessed as doubling time at 7.5 uM after 24 to 72 hrs by trypan blue exclusion assay (reference value: 34.9 hrs)", "format": "functional"}, "SH-SY5Y [9]": {"tested_on": "SH-SY5Y", "test": "Cytotoxicity against human SH-SY5Y cells assessed as doubling time at 7.5 uM after 24 to 96 hrs by trypan blue exclusion assay (reference value: 34.9 hrs)", "format": "functional, cell-based"}, "SH-SY5Y [10]": {"tested_on": "SH-SY5Y", "test": "Cytotoxicity against human SH-SY5Y cells at 7.5 uM after 72 to 96 hrs by MTT assay", "format": "functional, cell-based"}}, "note": "pIC50: −log10 of the molar value. Activity calls are given as the source filed them. The rule behind the calls is not given here."}
{"smiles": "CC1=C(/C=C/C(C)=C/CNC(=O)/C=C2/CC(=O)N2)C(C)(C)CCC1", "values": [{"measurement": "Activity", "setting": "SH-SY5Y [1]", "value": "Active"}, {"measurement": "Activity", "setting": "SH-SY5Y [2]", "value": "Active"}, {"measurement": "Activity", "setting": "SH-SY5Y [3]", "value": "inactive"}, {"measurement": "pIC50", "setting": "[4]", "value": 4.42}, {"measurement": "Time", "setting": "[5]", "value": 39.78, "unit": "h"}, {"measurement": "Activity", "setting": "SH-SY5Y [6]", "value": "Active"}]}
{"smiles": "CC1=C(/C=C/C(C)=C\\CNC(=O)/C=C2/CC(=O)N2)C(C)(C)CCC1", "values": [{"measurement": "Activity", "setting": "SH-SY5Y [1]", "value": "Active"}, {"measurement": "Activity", "setting": "SH-SY5Y [2]", "value": "Active"}, {"measurement": "Activity", "setting": "SH-SY5Y [3]", "value": "inactive"}, {"measurement": "pIC50", "setting": "[4]", "value": 4.46}, {"measurement": "Time", "setting": "[5]", "value": 51.25, "unit": "h"}, {"measurement": "Activity", "setting": "SH-SY5Y [6]", "value": "Active"}]}
{"smiles": "CC1=C(/C=C/C(C)=C/C=C/C(C)=C/C(=O)O)C(C)(C)CCC1", "values": [{"measurement": "Activity", "setting": "SH-SY5Y [6]", "value": "Active"}]}
{"smiles": "CSN1C(=O)CC1CC/C=C/C(=O)Nc1ccccc1", "note": "(stereo not drawn)", "values": [{"measurement": "Activity", "setting": "SH-SY5Y [7]", "value": "inactive"}, {"measurement": "Time", "setting": "[8]", "value": 39, "unit": "h"}, {"measurement": "Activity", "setting": "SH-SY5Y [9]", "value": "inactive"}, {"measurement": "Activity", "setting": "SH-SY5Y [10]", "value": "Active"}, {"measurement": "pIC50", "setting": "[4]", "value": 5.00}]}
